Calls of active or inactive are those of the source. The calls are words filed in the database; no cut-off is given here.

The nature of series [1]: Binding affinity to GC-rich FAM-GCGCAGATTTTCTGCGC-TAMRA DNA (unknown origin) assessed as change in melting temperature at 1 uM by FRET assay. In a few lines: (§1)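 Fam/Tamra-labelled hairpins, 400 nM in 50 mM potassium cacodylate pH 7.4, annealed at 85 °C for 5 min, cooled over 5 h, then mixed 1:1 with ligand diluted from DMSO stock; ligand 1 μM, 24 h incubation. Fluorescence (excitation 450−495, emission 515−545 nm) read every 0.5 °C from 30−100 °C; Tm from first-derivative maximum of smoothed curves, ΔTm versus blank.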

Series [2] in a line: Binding affinity to AT-rich FAM-TATAAGATTTTCTTATA-TAMRA DNA (unknown origin) assessed as change in melting temperature at 1 uM by FRET assay. In a few lines:
as §1

Series [3] is described as follows: Selectivity ratio of deltaTm for GC-rich FAM-GCGCAGATTTTCTGCGC-TAMRA DNA (unknown origin) to deltaTm for AT-rich FAM-TATAAGATTTTCTTATA-TAMRA DNA (unknown origin). In a few lines:
as §1

Series [4] concerns A549. Nature of the series: Cytotoxicity against human A549 cells after 96 hrs by MTT assay. In kind it is functional, cell-based. As to conditions: A549, 96 h. In a few lines:
(§2)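 Adherent cells were grown at 37 °C in 5% CO2 in DMEM or MEM with 10% FBS, L-glutamine, nonessential amino acids and hydrocortisone, then seeded to 30–40% confluence. Compounds were dissolved in water at up to 100 μM, serially diluted tenfold and added for 96 h of continuous exposure. MTT absorbance was read at 570 nm, and IC50 was taken from dose–response analysis.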

Series [5] is described as follows: Toxicity in ip dosed Swiss Webster mouse. The series is classed as organism-based. To be noted: in vivo.
Series [6] relates to Mus musculus. Nature of the series: Toxicity in Swiss Webster mouse assessed as weight loss at 400 ug/kg/day, ip. The series is classed as organism-based. To be noted: in vivo, 0.4 mg/kg.
Series [7] concerns WI-38. Nature of the series: Cytotoxicity against human WI38 cells after 96 hrs by MTT assay. To be noted: WI-38, 96 h. The series is classed as cell-based. In a few lines: as §2
For orientation: Tetrazolium dyes change colour on reduction, which living cells bring about.

The test system of series [8] is MCF7. Nature of the series: Cytotoxicity against human MCF7 cells after 96 hrs by MTT assay. In kind it is functional, cell-based. As to conditions: MCF7, 96 h. In a few lines:
as §2

In series [9] the test system is MDA-MB-231. Kind of series: Cytotoxicity against human MDA-MB-231 cells after 96 hrs by MTT assay. In kind it is functional, cell-based. To be noted: MDA-MB-231, 96 h. In a few lines: as §2
Series [10] in a line: Cytotoxicity against human primary CLL cells after 96 hrs by annexin V/propidium iodide staining-based FACS flow cytometric analysis. The series is classed as functional, cell-based. The method, boiled down:
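Freshly isolated peripheral blood CLL cells at 1 × 10^6/mL were cultured in RPMI with penicillin, streptomycin and 10% FCS at 37 °C in 5% CO2. Serial dilutions of compound from DMSO stocks were added, with drug-free control cultures. Apoptosis was measured by annexin V/propidium iodide flow cytometry, in duplicate. LD50 came from sigmoidal curves of log concentration against percentage apoptosis.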
(In flow cytometry, cells or beads pass a laser one at a time.)

In series [11] the test system is A2780. Nature of the series: Cytotoxicity against human A2780 cells after 96 hrs by MTT assay. To be noted: A2780, 96 h. The series is classed as functional, cell-based. The method, boiled down: as §2
Series [12] deals with A-431. Nature of the series: Cytotoxicity against human A431 cells after 96 hrs by MTT assay. In kind it is functional, cell-based. To be noted: A-431, 96 h. The method, boiled down: as §2
The subject of series [13] is HeLa. Nature of the series: Downregulation of NFAT in human HeLa cells at 10 nM after 4 hrs relative to control. In kind it is functional. The method, boiled down: (§3)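 Nuclear extracts from 1 × 10^7 HeLa cells treated 4 h, plus untreated controls; 10 μg nuclear protein per sample run on a 48-transcription-factor activation profiling plate array per kit instructions.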

In series [14] the test system is MIA PaCa-2. Nature of the series: Inhibition of NFkappaB in human MIAPaCa2 cells xenografted in mouse assessed as downregulation of BCL2 by immunohistochemical staining relative to control. In kind it is cell-based. The method, boiled down: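 Sections of MIA PaCa-2 xenograft tumors from treated and untreated mice: peroxidase quenched with 0.3% H2O2/methanol 15 min, blocked in 3% goat serum/PBS 30 min, 2 μg/mL BCL2 antibody 1 h at room temperature, then HRP […] antibody 1 h; staining quantified against controls.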

Series [15] relates to CLL. Kind of series: Inhibition of NFkappaB-mediated p65 phosphorylation in human primary CLL cells at 0.1 nM after 24 hrs by Western blotting analysis. The series is classed as cell-based. In a few lines:
(§4)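 Primary CLL cells exposed 24 h, washed in PBS and lysed in HEPES-based buffer with NaF, iodoacetamide, NP40, PMSF, orthovanadate, protease and phosphatase inhibitors; Western blots probed for phosphorylated IκBα and p65, actin as loading control.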
(A western blot detects proteins with antibodies after separation by electrophoresis.)

The subject of series [16] is CLL. Nature of the series: Inhibition of NFkappaB-mediated IkappaBalpha phosphorylation in human primary CLL cells at 0.1 nM after 24 hrs by Western blotting analysis. In kind it is cell-based. The method, boiled down: as §4
Series [17] concerns HeLa. Nature of the series: Inhibition of NFkappaB activity in human HeLa cells at 10 nM after 4 hrs relative to control. The series is classed as cell-based. In a few lines:
as §3

Series [18] concerns HeLa. Nature of the series: Downregulation of SMAD in human HeLa cells at 10 nM after 4 hrs relative to control. In kind it is functional. In a few lines:
as §3

The test system of series [19] is HeLa. Kind of series: Downregulation of OCT4 in human HeLa cells at 10 nM after 4 hrs relative to control. The series is classed as functional. The method, boiled down: as §3
The subject of series [20] is HeLa. Nature of the series: Downregulation of EGR in human HeLa cells at 10 nM after 4 hrs relative to control. The series is classed as functional. In a few lines:
as §3

In series [21] the test system is MIA PaCa-2. Kind of series: Antitumor activity against human MIAPaCa2 cells xenografted in MF1 nude mouse at 300 ug/kg/day, iv administered for 5 consecutive days followed by 2 drug-free days repeated for 3 weeks relative to control. The series is classed as functional, organism-based. In a few lines: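 MIA PaCa-2 cells (5 × 10^6) implanted subcutaneously in flank of female MF1 nude mice (2−3 months, 20−25 g); at ~0.06 cm3, groups of six. DMSO stock diluted in saline, given by tail-vein injection at 300 μg/kg/day, five days on, two off, for three weeks; vehicle controls. Tumors measured every 3−4 days by ellipsoid formula; mice weighed for toxicity.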

Series [22] has as its system Mus musculus. Nature of the series: Toxicity in MF1 nude mouse xenografted with human MDA-MB-231 cells at 250 to 300 ug/kg/day, iv. In kind it is organism-based. As to conditions: in vivo. In a few lines: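 Female MF1 nude mice (2–3 months old, 20–25 g) carried subcutaneous flank MDA-MB-231 xenografts. At about 0.06 cm3 the mice were split into groups of six: 250 or 300 μg/kg iv by tail vein, or untreated. Compound was dissolved in DMSO and diluted in saline, given daily for 5 days then 2 days off, over 4 weeks. Body weight and signs of toxicity (>20% weight loss) were checked every 3–4 days.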

Series [23] deals with MDA-MB-231. Nature of the series: Antitumor activity against human MDA-MB-231 cells xenografted in MF1 nude mouse at 300 ug/kg/day, iv administered for 5 consecutive days followed by 2 drug-free days repeated for 4 weeks measured up to 3 weeks after last dose. The series is classed as functional, organism-based. The method, boiled down: (§5)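 MDA-MB-231 cells (5 × 10^6) implanted subcutaneously in flank of female MF1 nude mice (2−3 months, 20−25 g), passaged as ~1 mm3 tumor pieces; at ~0.06 cm3 (three weeks) split into groups of six. Agent in DMSO diluted in saline, tail-vein iv at 250 or 300 μg/kg/day, 5 days on/2 off for four weeks; untreated controls. Tumor volume (L×W×H×π/6) and body weight every 3−4 days.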

In series [24] the test system is MDA-MB-231. Nature of the series: Antitumor activity against human MDA-MB-231 cells xenografted in iv dosed MF1 nude mouse administered for 5 consecutive days followed by 2 drug-free days repeated for 4 weeks relative to control. In kind it is functional, organism-based. The method, boiled down: as §5
Series [25] concerns Mus musculus. Nature of the series: Toxicity in Swiss Webster mouse at 350 ug/kg/day, ip. In kind it is organism-based. To be noted: in vivo, 0.35 mg/kg.

As a reminder, the ΔTm is the shift of the melting midpoint relative to a reference. For orientation: IC50 means the midpoint of a concentration-inhibition curve. A higher IC50 goes with weaker potency in that assay. As to `COC(=O)c1cc(-c2ccc(NC(=O)c3cc(NC(=O)CCCOc4cc5c(cc4OC)C(=O)N4CCC[C@H]4C=N5)cn3C)cc2)cn1C`, the ΔTm worked out at 1.4 °C in series [1] and 5 °C in series [2]. Besides, the Ratio in series [3] is 0.28. For the same compound, the IC50 in series [4] stood at 0.056 nM; in series [7], 474 nM; in [8], 0.02 pM; in [9], 0.065 pM; in series [10] it was 0.098 nM; in series [11], 0.013 nM. In series [5], this compound had an MTD of 0.4 mg/kg/day. For the same compound, the Activity result in series [6] is reported as “Toxic”.

As usually defined, the inhibition is the change of the read-out against control, counted positive when it falls. For `COC(=O)c1cc(-c2ccc(NC(=O)c3nc(NC(=O)CCCOc4cc5c(cc4OC)C(=O)N4CCC[C@H]4C=N5)cn3C)cc2)cn1C`, the shift in melting temperature (ΔTm) came to 6.2 °C in series [1] and 6 °C in [2]. Further, the Ratio in series [3] was 1.03. Moreover, the IC50 was found to be 0.018 nM in series [12]; 0.034 nM in series [4]; 129 nM in series [7]; 0.02 pM in [8]; 0.18 pM in series [9]; 0.17 nM in series [10]. The compound also registered a half-inhibitory concentration (IC50) in series [11] of 0.021 nM. For the same compound, the Activity was 30% in series [13]; 30% in series [18]; 30% in series [19]; 30% in series [20]; “Non-toxic” in series [22]; “Dose-dependent effect” in series [24]. In series [25], the Activity entry is “Non-toxic”. Moreover, the inhibition entry in [14], in [15] and in [16] was “Active” in each case. The compound also gave an inhibition in [17] of 50%. For the same compound, the result in series [21] and in series [23] was Active. Also, in [5], the MTD is 0.4 mg/kg/day.

The values are drawn from ChEMBL document CHEMBL2321778, “GC-targeted C8-linked pyrrolobenzodiazepine-biaryl conjugates with femtomolar in vitro cytotoxicity and in vivo antitumor activity in mouse models” (J Med Chem, 2013).
